In series [1] the target is T1, AtGCL (WT γ-glutamylcysteine ligase) (Arabidopsis thaliana, UniProt P46309).
T1 sequence (P46309 74-522): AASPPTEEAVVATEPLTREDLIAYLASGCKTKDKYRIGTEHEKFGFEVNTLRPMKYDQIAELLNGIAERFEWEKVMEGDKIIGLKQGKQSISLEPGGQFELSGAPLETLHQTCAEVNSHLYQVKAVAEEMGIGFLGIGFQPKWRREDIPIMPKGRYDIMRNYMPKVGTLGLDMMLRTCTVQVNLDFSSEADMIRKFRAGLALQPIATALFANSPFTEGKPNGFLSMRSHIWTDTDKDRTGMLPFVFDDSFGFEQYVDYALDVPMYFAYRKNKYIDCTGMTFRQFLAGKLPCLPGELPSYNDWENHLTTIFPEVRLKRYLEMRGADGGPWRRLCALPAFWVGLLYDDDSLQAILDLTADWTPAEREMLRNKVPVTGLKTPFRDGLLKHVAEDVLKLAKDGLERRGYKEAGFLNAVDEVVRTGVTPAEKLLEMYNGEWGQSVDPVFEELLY
The series is described as follows: inhibition of GCL activity. The format is biochemical. As to conditions: read-out: GSH. The procedure, abridged: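 Recombinant His-tagged AtGCL from E. coli Rosetta-gami DE3, purified by Ni²⁺ affinity, cleaved with TEV protease, then passed through a second Ni²⁺ step. Pyruvate kinase/lactate dehydrogenase-coupled assay at pH 7.0 (100 mM MOPSO, 150 mM NaCl, 20 mM MgCl₂). […] Reaction started with 50 µg enzyme; A340 monitored.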

Substrate in series [2]: N[C@@H](CCC(=O)O)C(=O)O
The series is described as follows: purified protein. As to conditions: 20 mM cysteine, 20 mM ATP, 20 mM MgCl2, pH 7.0, oxidized homo-dimer. The class given is biochemical, Arabidopsis thaliana.

Substrate in series [3]: N[C@@H](CS)C(=O)O
As to the kind of experiment: purified protein. The class given is biochemical, Arabidopsis thaliana. As to conditions: 20 mM ATP, 80 mM glutamate, 20 mM MgCl2, pH 7.0, oxidized homo-dimer.

Here are results for two molecules from paper PMC6463388 (Biochemical Journal, 2019).

Regarding `N[C@@H](CCC(=O)N[C@@H](CS)C(=O)NCC(=O)O)C(=O)O` [GSH], the activity at 2000 µM in series [1] is 49 ± 4%.

B1: AtGCL (WT γ-glutamylcysteine ligase) (Arabidopsis thaliana) (protein)
chain: T1 sequence (P46309 74-522)
On to B1, for which the Km in the series “purified protein [2]” was 6.64 ± 1.02 mM; in the series “purified protein [3]”, 0.34 ± 0.12 mM.

The term Km denotes the substrate concentration at which the rate is half of its maximum.
